The subject of assay [1] is PC-12. The experiment in a line: Induction of apoptosis in Abeta1-42 induced rat PC12 cells assessed as early apoptosis at 10 uM preincubated for 3 hrs followed by Abeta1-42 induction and measured after 24 hrs by Annexin V-FITC/PI staining based flow cytometry analysis (reference value: 1.5%). Particulars: time 27 hrs. The format is functional.
Assay [2] deals with PC-12. The assay is described as follows: Neuroprotective activity against in Abeta1-42 induced rat PC12 cells assessed as effect on ERK protein level at 10 uM preincubated for 3 hrs followed by Abeta1-42 induction and measured after 24 hrs by Western blot analysis. The format is functional, cell-based. Particulars: time 27.0 hrs. In short, it runs like this:
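Aβ1–42 challenge in PC12 cells was 10 μM for 24 h after 3 h pretreatment at 10 μM. SP600125 (1.25 μM) was added 0.5 h before pretreatment where used. Cells were lysed in RIPA and protein measured by BCA. Blotting used PVDF transfer, 5% BSA/TBST block for 2 h, primaries 1:1000 overnight at 4 °C, and HRP secondary for 2 h. Bcl-2/Bax ratio and band intensities were quantified.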
On the technique in general: A western blot detects proteins with antibodies after separation by electrophoresis.

Assay [3] has as its system PC-12. The experiment in a line: Neuroprotective activity against Abeta1-42 induced rat PC12 cells assessed as increase in cell viability at 10 uM preincubated for 3 hrs followed by Abeta1-42 induction and measured after 24 hrs in the presence of SP600125 by MTT assay. The settings on record: time 27.0 hrs. Type of assay: functional, cell-based. In short, it runs like this:
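PC12 cells were seeded at 5×10^3/well and pretreated 3 h with test compound (range or 10 μM), with or without SP600125 1.25 μM for 0.5 h beforehand. Cells were then exposed to 10 μM Aβ1–42 oligomers for 24 h. MTT 0.5 mg/mL was added for 3–4 h, formazan dissolved in DMSO, and absorbance read at 570 nm. Viability is given as % of control.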
On the technique in general: Tetrazolium dyes change colour on reduction, which living cells bring about.

Assay [4] has as its system Mus musculus. The experiment in a line: Anti-alzheimer activity in hippocampus of APP/PS1 dE9 double transgenic mouse model as reduction in neuronal apoptosis at 1 to 10 mg/kg, ip administered once daily for 30 consecutive days by immunofluorescence analysis. The format is functional, organism-based. Particulars: dose 1-10 mg/kg, time 30.0 day. In short, it runs like this:
(§1)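 Brains from dosed female APP/PS1 mice (10 months) were fixed in 4% paraformaldehyde at 4 °C for 24–48 h, taken through a sucrose gradient and OCT, and cut into 15 μm sections. Sections were permeabilized with 0.3% Triton X-100, blocked in 10% BSA for 1 h, and incubated with primary antibody overnight at 4 °C (1:200). Secondary was 1:500 for 1 h at 25 °C, with DAPI counterstain and confocal imaging, in triplicate.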

Assay [5] concerns Mus musculus. The assay is described as follows: Anti-alzheimer activity in cortex of APP/PS1 dE9 double transgenic mouse model assessed as reduction in neuronal apoptosis at 1 to 10 mg/kg, ip administered once daily for 30 consecutive days by immunofluorescence analysis. Type of assay: functional, organism-based. The settings on record: dose 1-10 mg/kg, time 30.0 day. In short, it runs like this: as §1

The test system of assay [6] is Mus musculus. The experiment in a line: Neuroprotective activity in APP/PS1 dE9 double transgenic mouse model assessed as improvement in spatial memory at 10 mg/kg, ip administered once daily for 30 consecutive days […] by morris water maze test. The format is functional, organism-based. The settings on record: time 36.0 day. The method in brief: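 Female APP/PS1 mice, 10 months old, about 30 g, 10 per group. Dosing was intraperitoneal in 1× PBS, once daily for one month (1 or 10 mg/kg test; 5 mg/kg donepezil). WT and untreated APP/PS1 controls got PBS. Morris water maze: training days 1–4, averaged escape latency. Day-5 probe trial ran 60 s with the platform removed, recording platform crossings and time per quadrant. Mean ± SEM.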

Each structure is given as a SMILES string. Activity calls are given as the source filed them. The calls are words filed in the database; no cut-off is given here.

For the compound `C=C[C@@]1(C)Cc2occ(C)c2[C@@H]2OC(=O)C(=C)[C@@H]21` [ISOLINDERALACTONE], in the assay with PC-12 [1], the Activity is on record as 2%. Also, the outcome in the assay on PC-12 [2] and in the assay with PC-12 [3] was inactive. Moreover, the result in the assay on Mus musculus [4], in the assay with Mus musculus [5] and with Mus musculus [6] was Active.
